EBI2 block – EBI2 (human) antagonism; hit rate 0.81% among 360,000; inhibition, % at 5 µM; P32249; EBI2 beta-arrestin recruitment, luminescence, 7a,25-OHC stimulated; in the data active = inhibition above about 38%;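 also: enzyme fragment complementation signal reports receptor beta-arrestin coupling in cells; 0% = agonist plus DMSO wells and 100% = wells without agonist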
Target sequence (P32249 whole entry, looked up, the tested form may be a part): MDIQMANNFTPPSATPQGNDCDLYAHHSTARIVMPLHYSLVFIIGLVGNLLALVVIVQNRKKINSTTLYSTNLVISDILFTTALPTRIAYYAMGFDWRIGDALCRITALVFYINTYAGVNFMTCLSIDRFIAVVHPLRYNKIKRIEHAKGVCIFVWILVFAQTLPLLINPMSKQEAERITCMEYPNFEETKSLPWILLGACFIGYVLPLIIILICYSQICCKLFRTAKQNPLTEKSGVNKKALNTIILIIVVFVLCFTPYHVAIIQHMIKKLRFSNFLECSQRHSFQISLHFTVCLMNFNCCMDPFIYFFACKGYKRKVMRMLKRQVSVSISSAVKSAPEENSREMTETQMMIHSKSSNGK
SENP1 inh – blocks the human SENP1 SUMO protease catalytic domain | hit rate 0.21% among 360,000 | recombinant SENP1 catalytic domain, CyPet-SUMO1-YPet FRET cleavage | Q9P0U3 | inhibition, % at 10 µM;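 active = inhibition at least 30% at 10 µM, raw YFP signal under a set limit, fluorescence ratio 0.5 to 1.5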;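 also: 0% = enzyme with DMSO and 100% = no enzyme wells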
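material = recombinant human SENP1 catalytic domain, His6-tagged | quantity = 20 pM enzyme | reagent = 25 nM SUMO1 FRET substrate | compound dosing = 10 µM single point, 0.5% DMSO | timing = 50 min enzyme reaction, room temperature, light-protected | detection = FRET, CFP and YFP emission | control set = no-enzyme low, enzyme-DMSO high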
GRIN3A LBD mod – modulates the human NR3A ligand-binding domain; hit rate 2.5% among 340,000; NR3A LBD differential scanning fluorimetry, Tm shift; 0% = protein alone, 100% = glycine-bound protein; Tm shift relative to glycine control, % at 25 µM;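 active = melting temperature shift of at least 10% of the positive control shift, at one fixed dose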
MPTP inh – permeability transition pore inhibition | isolated mouse mitochondria, Ca2+ swelling absorbance, 30 min | inhibition, % at 10 µM | hit rate 1.4% among 360,000 | AID 602449;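 active = inhibition of 50% or more, scaled per plate between neutral and stimulator controls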;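 also: 0% = DMSO wells given calcium and 100% = 1 mM EGTA wells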
* hit, by the source's call. A selection: hits, their analogues and other compounds. The true share with any hit is near 4.4%.

COc1ccc(C)cc1S(=O)(=O)N(CC(=O)N1CCCC1)c1ccccc1 was read as EBI2 block -9.6, SENP1 inh 0.5, GRIN3A LBD mod 4.8 and MPTP inh 1.0.
`COc1cccc(/C=C/C(=O)Nc2ccc3c(c2)OCCO3)c1OC` gave EBI2 block 7.9, SENP1 inh 1.9, GRIN3A LBD mod 19.7* and MPTP inh -1.7.
For CC(C)(C)NC(=O)NC(=O)COC(=O)CCC1CCCC1 the results were EBI2 block 0.4, SENP1 inh 7.5, GRIN3A LBD mod 0.5 and MPTP inh -0.1.
`O=C(/C=C/c1ccco1)NC(=S)Nc1nc(-c2ccc3ccccc3c2)cs1` gave EBI2 block 12.8, SENP1 inh 1.9, GRIN3A LBD mod 33.0* and MPTP inh 3.6.
CC(C)C[C@H]1CN(CCCC[C@H]2CNC(=O)C(=O)N2Cc2ccccc2)C(=O)C(=O)N1Cc1ccccc1 was read as EBI2 block 1.8, SENP1 inh 2.4 and MPTP inh -0.5.
Screening Cc1c(Cl)cccc1NC(=O)COC(=O)CCc1nc2ccccc2n1-c1ccccc1 returned EBI2 block 8.8, SENP1 inh 0.6, GRIN3A LBD mod 24.7* and MPTP inh 1.7.
COc1ccc(/C=C/C(=O)OCc2csc(-c3ccccc3)n2)cc1OC was read as EBI2 block -1.5, SENP1 inh 0.9, GRIN3A LBD mod 17.6* and MPTP inh 0.3.
CSc1nc(N)nc2c1ncn2CC(=O)Nc1ccc(C)c(C)c1 was read as EBI2 block -8.8, SENP1 inh 0.6, GRIN3A LBD mod -2.6 and MPTP inh 1.9.
For O=C(Nc1ccc(S(=O)(=O)N2CCCC2)cc1)c1cccc(OC(F)F)c1 the results were EBI2 block 0.4, SENP1 inh 1.0, GRIN3A LBD mod 19.2* and MPTP inh 0.2.
Cc1cc(C)cc(N2C(=O)CC(N3CCOCC3)C2=O)c1 (stereo unspecified) was read as EBI2 block -3.3, SENP1 inh 0.7, GRIN3A LBD mod 10.5* and MPTP inh -0.6.
`COc1ccc(-c2nc3ccccc3c(=O)n2O)cc1` gave EBI2 block 2.4, SENP1 inh -1.9, GRIN3A LBD mod 32.1* and MPTP inh -0.9.
For COc1ccc(C(=O)Nc2ccc(Nc3ccccc3)cc2)cc1[N+](=O)[O-] the results were EBI2 block 14.9, SENP1 inh 0.8, GRIN3A LBD mod 27.9* and MPTP inh 0.6.
Cc1ccc(NC(=O)c2cccc(NC3=NC4CS(=O)(=O)CC4S3)c2)cc1 (stereo unspecified) was read as EBI2 block -9.8, SENP1 inh -4.3, GRIN3A LBD mod -0.3 and MPTP inh -0.2.
`CCOCCCNC(=O)C1(O)c2cc(Br)ccc2NC(=O)N1c1ccc(OCC)cc1` (stereo unspecified) gave EBI2 block -8.5, SENP1 inh -1.6, GRIN3A LBD mod 12.0* and MPTP inh -0.2.
Screening O=C(COC(=O)c1nc(Cl)ccc1Cl)c1ccccc1Cl returned EBI2 block -7.0, SENP1 inh 0.8, GRIN3A LBD mod -1.8 and MPTP inh -0.7.
O=C(Nc1cccc(NC(=O)c2ccc(-c3cccc(Br)c3)o2)c1)c1ccco1 was read as EBI2 block 6.5, SENP1 inh 1.3, GRIN3A LBD mod 12.8* and MPTP inh 2.9.
Screening O=C(/C=C/Nc1ccc(S(=O)(=O)Nc2ncccn2)cc1)c1ccc(Cl)c(Cl)c1 returned EBI2 block -1.8, SENP1 inh -24.5, GRIN3A LBD mod 3.5 and MPTP inh 7.9.
`C[N+](C)=C1SCC(C)(/C=N/O)S1` (stereo unspecified) gave EBI2 block -10.6, SENP1 inh 0.4, GRIN3A LBD mod -5.1 and MPTP inh 2.0.
Screening Cc1cc(-c2ccc(C)c(S(=O)(=O)NCc3ccc(OC(C)C)cc3)c2)on1 returned EBI2 block 5.1, SENP1 inh 0.1, GRIN3A LBD mod -5.1 and MPTP inh -0.1.
`O=C(O)COc1ccc(C(=O)c2ccccc2)cc1` gave EBI2 block -7.8, SENP1 inh -0.1, GRIN3A LBD mod 1.7 and MPTP inh 1.8.
For Cc1ccc(OCC(=O)Nc2cnn(CCCC(=O)O)c2)c([N+](=O)[O-])c1 the results were EBI2 block -10.2, SENP1 inh 2.2, GRIN3A LBD mod 0.8 and MPTP inh -2.0.
For COc1ccc(C)cc1NC(=O)C1CCCN(S(=O)(=O)c2ccc3[nH]c(=O)ccc3c2)C1 (stereo unspecified) the results were EBI2 block -10.4, SENP1 inh -3.8, GRIN3A LBD mod 14.8* and MPTP inh 0.8.
For CCC(CC)N1CCN(C(=O)c2cccc(Cl)c2)CC1 the results were EBI2 block 0.2, SENP1 inh 3.3, GRIN3A LBD mod -0.7 and MPTP inh 0.9.

Compound activity from PubChem BioAssay.
